Bounds are passed on as bounds.

The nature of data set [1]: Half life in monkey at 1 mg/kg, iv. The following applies: cynomolgus monkey, in vivo.
A short description of data set [2]: Apparent permeability across apical to basolateral side in human Caco2 cells. It is filed as ADME, cell-based. The settings on record: Caco-2, read-out: permeability.
A short description of data set [3]: Mean residence time in CD1 mouse at 10 mg/kg, iv. It is filed as ADME, organism-based. The following applies: in vivo. In a few lines:
(§1)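 Intravenous dosing in male CD1 mice (10 mg/kg, n = 30), Sprague–Dawley rats (3 mg/kg, n = 3), beagle dogs (3 mg/kg, n = 3) and cynomolgus monkeys (1 mg/kg, n = 3). Vehicle was aqueous 20% hydroxypropyl-β-cyclodextrin. Mean residence time and steady-state volume of distribution were taken from plasma concentration–time profiles as mean parameters.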

Data set [4] concerns the target Mitogen-activated protein kinase; ERK1/ERK2 (Homo sapiens) (UniProt P27361+P28482). Kind of data set: Inhibition of ERK1/2 phosphorylation in human A2058 cells at 30 nM after 24 hrs by Western blot analysis relative to control. It is filed as cell-based. A digest of the protocol:
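A2058 melanoma cells were treated across a compound dose range. pERK1/2 and pRSK levels were detected by Western blot analysis.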

The nature of data set [5]: Half life in Sprague-Dawley rat at 3 mg/kg, iv. It is filed as ADME, organism-based. The settings on record: in vivo. In a few lines:
(§2)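 The compound was given intravenously as an aqueous solution in 20% hydroxypropyl-β-cyclodextrin. Animals were male CD1 mice (10 mg/kg, n = 30), Sprague–Dawley rats (3 mg/kg, n = 3), beagle dogs (3 mg/kg, n = 3) and cynomolgus monkeys (1 mg/kg, n = 3). Plasma concentration–time data gave mean AUC(0–∞), half-life, mean residence time, clearance and Vd,ss.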

The nature of data set [6]: Protein binding in Sprague-Dawley rat plasma at 10 uM. Type of data set: ADME, cell-free. The following applies: read-out: PPB.
A short description of data set [7]: Volume of distribution at steady state in monkey at 1 mg/kg, iv. The following applies: cynomolgus monkey, in vivo, read-out: Vdss.
The test system of a further data set is A2058. Kind of data set: Antiproliferative activity against human A2058 cells harboring BRAF V600E/D mutant measured after 4 days. Type of data set: functional, cell-based. The settings on record: A2058, 96 h.
A further data set addresses hERG (KCNH2) (Homo sapiens, UniProt Q12809). Put plainly: Inhibition of human ERG at 10 uM by IonWork assay relative to control.
For another data set, the target named is Cytochrome P450 3A4 (Homo sapiens, UniProt P08684). Kind of data set: Inhibition of CYP3A4 (unknown origin) preincubated followed by substrate addition. It is filed as ADME.
A short description of data set [8]: Half life in CD1 mouse at 10 mg/kg, iv. It is filed as ADME, organism-based. The following applies: in vivo. In a few lines:
as §2

Data set [9] is described as follows: Tmax in CD1 mouse at 30 mg/kg, po. Type of data set: ADME, organism-based. The settings on record: in vivo. A digest of the protocol:
(§3)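 Oral dosing in male CD1 mice (30 mg/kg, n = 27), Sprague–Dawley rats (10 mg/kg, n = 3), beagle dogs (30 mg/kg, n = 3) and cynomolgus monkeys (10 mg/kg, n = 3). Mean Tmax was read from plasma concentration–time data. Bioavailability was derived from oral AUC(0–∞) compared with intravenous AUC.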

The nature of data set [10]: Tmax in Sprague-Dawley rat at 10 mg/kg, po. Type of data set: ADME, organism-based. The settings on record: in vivo. In a few lines: as §3
The subject of the next data set is Mus musculus. Kind of data set: Oral bioavailability in CD1 mouse at 30 mg/kg. Type of data set: ADME, organism-based. The following applies: in vivo. A digest of the protocol: as §3
Data set [11] in a line: Mean residence time in Sprague-Dawley rat at 3 mg/kg, iv. Type of data set: ADME, organism-based. The settings on record: in vivo. A digest of the protocol:
as §1

The nature of data set [12]: Protein binding in monkey plasma at 10 uM. It is filed as ADME, cell-free, Macaca mulatta. The settings on record: rhesus monkey, read-out: PPB.
The target of data set [13] is Mitogen-activated protein kinase 3 (Homo sapiens, UniProt P27361). Put plainly: Inhibition of ERK1 (unknown origin) using peptide substrate measured after 45 mins by IMAP assay.
Data set [14] has as its system COLO 205. Put plainly: Antitumor activity against human COLO205 cells xenografted in nude mouse assessed as tumor growth inhibition at 40 mg/kg, po bid measured after 28 days relative to control. The settings on record: COLO 205, po, 672 h, read-out: TGI. Type of data set: functional. In a few lines:
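Female nude mice carrying Colo-205 human colon tumor xenografts were randomized to oral dosing twice daily at 20, 40 or 60 mg/kg, or to vehicle. After 28 days of treatment, tumor growth inhibition or tumor regression was assessed relative to vehicle control, with P-value testing.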

Another data set addresses T1, Cytochrome P450 1A2 (Homo sapiens, UniProt P05177).
T1 sequence (P05177 whole entry): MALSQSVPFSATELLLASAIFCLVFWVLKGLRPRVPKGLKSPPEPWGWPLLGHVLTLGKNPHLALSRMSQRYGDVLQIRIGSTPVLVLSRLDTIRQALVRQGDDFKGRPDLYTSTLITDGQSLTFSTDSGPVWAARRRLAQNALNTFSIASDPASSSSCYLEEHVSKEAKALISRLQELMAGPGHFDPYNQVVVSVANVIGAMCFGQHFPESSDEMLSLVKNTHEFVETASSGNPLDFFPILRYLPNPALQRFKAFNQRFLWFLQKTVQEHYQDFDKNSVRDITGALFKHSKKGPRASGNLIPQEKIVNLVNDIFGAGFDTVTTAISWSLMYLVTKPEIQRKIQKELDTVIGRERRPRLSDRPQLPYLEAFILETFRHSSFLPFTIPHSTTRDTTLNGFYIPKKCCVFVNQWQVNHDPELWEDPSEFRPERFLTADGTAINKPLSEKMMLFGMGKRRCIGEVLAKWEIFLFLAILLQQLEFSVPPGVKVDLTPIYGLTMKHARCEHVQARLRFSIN
Kind of data set: Inhibition of CYP1A2 (unknown origin) preincubated followed by substrate addition. It is filed as ADME.

For data set [15], the system named is Cavia porcellus. Put plainly: Cardiotoxicity in telemetered guinea pig assessed as changes in QRS interval at 30 to 100 mg/kg. Type of data set: toxicity, organism-based. The settings on record: in vivo. A digest of the protocol:
(§4)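 Telemetered guinea pigs were exposed at 30 and 100 mg/kg. Electrocardiographic PR, QRS and QT/QTc intervals were monitored for changes related to the test article, and exposure was referenced to total Cmax.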

Another data set addresses T2, Cytochrome P450 2C8 (Homo sapiens, UniProt P10632).
T2 sequence (P10632 whole entry): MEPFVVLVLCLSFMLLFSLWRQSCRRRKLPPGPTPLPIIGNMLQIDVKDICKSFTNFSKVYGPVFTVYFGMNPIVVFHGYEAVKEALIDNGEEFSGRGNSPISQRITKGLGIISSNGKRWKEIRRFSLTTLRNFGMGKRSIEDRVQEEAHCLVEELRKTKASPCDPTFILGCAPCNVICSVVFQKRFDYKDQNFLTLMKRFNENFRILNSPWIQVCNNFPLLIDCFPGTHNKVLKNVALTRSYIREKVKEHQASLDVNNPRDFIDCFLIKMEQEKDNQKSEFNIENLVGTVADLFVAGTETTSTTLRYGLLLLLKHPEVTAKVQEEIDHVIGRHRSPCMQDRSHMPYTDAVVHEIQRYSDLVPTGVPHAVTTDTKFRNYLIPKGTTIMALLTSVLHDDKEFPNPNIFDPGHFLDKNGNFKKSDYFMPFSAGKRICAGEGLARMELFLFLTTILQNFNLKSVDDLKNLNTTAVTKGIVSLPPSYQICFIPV
Kind of data set: Inhibition of CYP2C8 (unknown origin) co-incubated with substrate. Type of data set: ADME.

Data set [16] concerns Cavia porcellus. Kind of data set: Cardiotoxicity in telemetered guinea pig assessed as changes in QTc interval at 30 to 100 mg/kg. The settings on record: in vivo. It is filed as toxicity, organism-based. A digest of the protocol: as §4
In data set [17] the test system is COLO 205. Put plainly: Antiproliferative activity against human COLO205 cells harboring BRAF V600E/D mutant measured after 4 days. The following applies: COLO 205, 96 h. Type of data set: functional, cell-based.
Data set [18] in a line: Protein binding in human plasma at 10 uM. Type of data set: ADME, cell-free. The settings on record: read-out: PPB.

Sequence of hERG (KCNH2) (Q12809 whole entry): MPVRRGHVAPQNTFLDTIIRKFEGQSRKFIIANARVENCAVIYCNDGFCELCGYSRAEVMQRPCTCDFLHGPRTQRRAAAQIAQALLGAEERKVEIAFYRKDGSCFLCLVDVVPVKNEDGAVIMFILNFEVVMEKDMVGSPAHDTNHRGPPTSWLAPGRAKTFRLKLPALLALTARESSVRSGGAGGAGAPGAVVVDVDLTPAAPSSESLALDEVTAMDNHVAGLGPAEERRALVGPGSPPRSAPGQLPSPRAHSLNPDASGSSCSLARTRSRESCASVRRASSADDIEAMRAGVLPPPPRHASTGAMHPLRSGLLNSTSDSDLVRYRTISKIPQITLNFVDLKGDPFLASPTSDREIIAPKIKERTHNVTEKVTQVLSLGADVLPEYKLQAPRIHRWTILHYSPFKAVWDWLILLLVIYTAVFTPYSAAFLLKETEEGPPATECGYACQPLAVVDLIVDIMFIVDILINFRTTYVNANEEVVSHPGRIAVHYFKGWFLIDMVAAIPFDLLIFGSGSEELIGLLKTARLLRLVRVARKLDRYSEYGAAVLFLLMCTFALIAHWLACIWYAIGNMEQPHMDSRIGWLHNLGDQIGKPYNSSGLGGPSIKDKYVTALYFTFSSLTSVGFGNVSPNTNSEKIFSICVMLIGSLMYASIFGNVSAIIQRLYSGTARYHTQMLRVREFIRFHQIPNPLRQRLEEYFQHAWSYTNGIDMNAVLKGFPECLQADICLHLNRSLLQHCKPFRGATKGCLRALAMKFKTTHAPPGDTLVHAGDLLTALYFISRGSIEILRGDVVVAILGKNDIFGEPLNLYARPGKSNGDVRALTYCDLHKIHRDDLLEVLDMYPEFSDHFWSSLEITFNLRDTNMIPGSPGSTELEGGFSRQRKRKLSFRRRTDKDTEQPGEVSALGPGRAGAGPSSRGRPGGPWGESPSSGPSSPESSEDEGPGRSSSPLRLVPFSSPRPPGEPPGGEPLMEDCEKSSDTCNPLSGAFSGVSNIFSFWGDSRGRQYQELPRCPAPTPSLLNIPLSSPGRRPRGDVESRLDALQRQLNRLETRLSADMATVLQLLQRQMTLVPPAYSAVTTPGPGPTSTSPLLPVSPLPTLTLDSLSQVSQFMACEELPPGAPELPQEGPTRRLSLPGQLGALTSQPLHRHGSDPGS
Sequence of Mitogen-activated protein kinase; ERK1/ERK2 (Homo sapiens) (P27361 whole entry, looked up): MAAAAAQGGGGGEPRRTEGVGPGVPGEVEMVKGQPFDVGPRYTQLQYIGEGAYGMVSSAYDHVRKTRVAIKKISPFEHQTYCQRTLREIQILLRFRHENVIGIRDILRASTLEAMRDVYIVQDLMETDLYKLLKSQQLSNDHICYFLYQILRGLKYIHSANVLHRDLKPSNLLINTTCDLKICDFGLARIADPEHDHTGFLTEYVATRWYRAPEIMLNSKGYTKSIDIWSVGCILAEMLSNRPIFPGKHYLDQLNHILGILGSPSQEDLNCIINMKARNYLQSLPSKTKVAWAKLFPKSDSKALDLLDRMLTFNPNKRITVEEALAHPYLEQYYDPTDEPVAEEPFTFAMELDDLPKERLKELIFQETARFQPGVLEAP
Sequence of Mitogen-activated protein kinase; ERK1/ERK2 (Homo sapiens) (P28482 whole entry, looked up): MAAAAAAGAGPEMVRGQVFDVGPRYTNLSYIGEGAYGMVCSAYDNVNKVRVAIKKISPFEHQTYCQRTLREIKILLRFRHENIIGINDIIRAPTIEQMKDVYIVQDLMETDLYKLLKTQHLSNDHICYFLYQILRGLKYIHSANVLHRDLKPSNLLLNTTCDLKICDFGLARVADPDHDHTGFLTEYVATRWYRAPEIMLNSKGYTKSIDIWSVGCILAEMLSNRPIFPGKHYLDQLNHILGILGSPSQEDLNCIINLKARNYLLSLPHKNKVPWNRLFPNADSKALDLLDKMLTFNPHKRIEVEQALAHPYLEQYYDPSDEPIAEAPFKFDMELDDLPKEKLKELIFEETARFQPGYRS
Sequence of Mitogen-activated protein kinase 3 (P27361 whole entry): as the sequence (P27361 whole entry, looked up) above
Sequence of Cytochrome P450 3A4 (P08684 whole entry): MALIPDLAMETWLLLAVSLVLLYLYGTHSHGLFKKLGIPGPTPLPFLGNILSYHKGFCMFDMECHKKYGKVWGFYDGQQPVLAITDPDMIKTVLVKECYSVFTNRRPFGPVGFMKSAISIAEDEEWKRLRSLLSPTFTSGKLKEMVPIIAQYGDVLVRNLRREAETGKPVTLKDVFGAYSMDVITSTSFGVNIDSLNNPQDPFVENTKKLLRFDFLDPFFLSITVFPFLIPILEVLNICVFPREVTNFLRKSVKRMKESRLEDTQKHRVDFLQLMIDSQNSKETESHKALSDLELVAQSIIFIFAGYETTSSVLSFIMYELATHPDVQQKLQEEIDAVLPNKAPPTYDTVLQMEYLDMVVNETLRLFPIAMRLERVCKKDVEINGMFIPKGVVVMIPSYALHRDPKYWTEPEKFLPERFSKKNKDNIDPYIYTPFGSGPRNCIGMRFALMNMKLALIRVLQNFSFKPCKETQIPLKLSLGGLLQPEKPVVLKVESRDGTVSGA

Consider `CS[C@@]1(C(=O)Nc2ccc3[nH]nc(-c4ccc(OC(C)C)nc4)c3c2)CCN(CC(=O)N2CC=C(c3ccc(-c4ncn(C)n4)cc3)CC2)C1` [MK-8353], for which the half-life is 1.3 h in [1], 1.6 h in [5] and 1.8 h in data set [8]. The Papp A→B in data set [2] amounted to 13.4 ×10⁻⁶ cm/s. Moreover, the results for the MRT in data set [3] and in [11] were 1.5 h and 2.3 h, respectively. For the same molecule, in data set [4], the inhibition is 100%. The fraction unbound at 10 µM in data set [6], in [12] and in [18] was under 0.01 throughout. For the same molecule, the Vd in data set [7] turned out to be 2 L/kg. The IC50 was 371 nM in the data set with A2058; 1700 nM against Cytochrome P450 3A4; 20 nM in [13]; over 5000 nM on Cytochrome P450 2C8; 23 nM in the data set with COLO 205 [17]. Also, the inhibition at 10 µM on hERG (KCNH2) is -0.2%. Further, the Tmax came out at 1 h in data set [9] and 1.7 h in data set [10]. In the data set on Mus musculus, this molecule registered an F of 80%. In addition, the inhibition in vivo at 40 mg/kg in the data set on COLO 205 [14] stood at 88%. For the same molecule, the “inhibition (INH)” value against Cytochrome P450 1A2 is reported as “Not Active”. Besides, the Activity result in the data set on Cavia porcellus [15] and with Cavia porcellus [16] was “Non-Toxic” throughout.

Source of the values: ChEMBL document CHEMBL4196128 (ACS Med Chem Lett, 2018).
